LYPLA1 counter – blocks human lysophospholipase 1, a PME1 counter-screen; recombinant LYPLA1, FP-Rh probe fluorescence polarization; inhibition, % at 5.9 µM; 320,000 tested, 0.16% active; AID 2174;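 active = inhibition above the mean of all tested compounds plus 3 SD, set per campaign, cut at about 14% in these data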;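 also: inhibitors block serine hydrolase probe labeling of LYPLA1 so polarization falls; 0% = enzyme with DMSO and 100% = wells lacking LYPLA1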
proCasp7 act – activates human procaspase-7, counter-screen for procaspase-3 activators. P55210. recombinant procaspase-7, Ac-DEVD-pNA absorbance 405 nm; D23A/D198A/D206A triple mutant, cannot self-cleave; scale: DMSO 0, 5 µM enzyme 100. activation, % at 8.5 µM. 330,000 tested, 0.093% active;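 active = percent activation above the screen-wide mean plus 3 SD, cut at about 25% in these data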
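Assay system: Uncleavable procaspase-7 mutant enzyme | Input: 2 µM procaspase-7 mutant as dispensed | Timing: 1 h compound preincubation, 2 h substrate cleavage, 25 °C | Repeats: One well per compound | Control set: DMSO wells as 0%, DMSO with 5 µM added PC-7 as 100% | Technique: Epi-absorbance of released pNA at 405 nm, two timepoints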
LYPLA2 counter – LYPLA2 (human) inhibition in PME1 counter-screen | 320,000 tested, 0.38% active | recombinant LYPLA2, FP-Rh probe fluorescence polarization | inhibition, % at 5.9 µM | O95372;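 active = inhibition above the screen-wide mean plus 3 SD, limit set per campaign, cut at about 26% in these data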;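 also: 0% = LYPLA2 with DMSO and 100% = wells lacking LYPLA2 enzyme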
PREPL inh – human PREPL enzyme inhibition; AID 2751; Q4J6C6; 320,000 tested, 0.68% active; recombinant PREPL, fluorescence polarization activity-based probe; inhibition, % at 5.96 µM;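 also: 0% = enzyme with DMSO and 100% = wells lacking enzyme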
proCasp3 act – activators of human procaspase-3 | recombinant procaspase-3 D3A, Ac-DEVD-pNA absorbance 405 nm | activation, % at 8.5 µM | 330,000 tested, 0.11% active | P42574;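 active = activation above the mean of all tested compounds plus 3 SD, cut at about 21% in these data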;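 also: 0% = DMSO alone and 100% = DMSO wells spiked with extra 5 µM PC-3 D3A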
Target sequence (P42574 whole entry D9A/D28A/D175A): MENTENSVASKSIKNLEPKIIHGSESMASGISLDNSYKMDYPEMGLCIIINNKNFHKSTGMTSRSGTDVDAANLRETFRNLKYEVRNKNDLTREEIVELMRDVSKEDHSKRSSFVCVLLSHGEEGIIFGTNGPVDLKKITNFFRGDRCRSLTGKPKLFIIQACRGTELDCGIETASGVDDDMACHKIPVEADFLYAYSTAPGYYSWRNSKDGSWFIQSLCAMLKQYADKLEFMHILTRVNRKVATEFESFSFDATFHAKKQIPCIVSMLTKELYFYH
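Evaluation: percent activation relative to control range; Material: Procaspase-3 D3A mutant, all three cleavage aspartates alanine; Compound: single dose, 8.5 µM nominal compound, 0.8% DMSO; Replication: one well per compound; Signal: absorbance at 405 nm, 0 and 120 min; Schedule: 1 h preincubation plus 2 h reaction at 25 °C.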
PREPL inh cf – confirmation of human PREPL enzyme inhibitors | shares compounds with PREPL inh | recombinant PREPL, fluorescence polarization activity probe | inhibition, % at 5.96 µM | 2,000 tested, 67% active | AID 2803;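 also: 0% = protein with DMSO and 100% = wells lacking protein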
Active calls of the source: *; . = no result given. Compounds with a hit are over-represented: about 1% of the library has one in this group of screens. Rule as the data show it, unless noted: active = inhibition above about 43%; inactive = the rest.

SMILES	LYPLA1 counter	proCasp7 act	LYPLA2 counter	PREPL inh	proCasp3 act	PREPL inh cf
COc1ccc(C2CC(c3ccccc3)=NN2c2ccc(N)cc2)cc1 (stereo not given)	3.8	-1.4	3.7	12.2	3.5	.
NNc1ncnc2sc3c(c12)CCC3	1.7	-0.3	-1.9	43.9*	-6.3	21.9
CN(C)c1ccc(C(CNC(=O)COc2ccc(Cl)cc2)N2CCCC2)cc1 (stereo not given)	-1.4	0.2	-2.6	66.9*	0.5	52.8*
C#CCOCCOCCOCCNc1nc(N2CCN(C(=O)CCCCCCCCCCNC(=O)[C@@H](CCC(=O)O)n3cc(CCCCCN)nn3)CC2)nc(N2CCN(C(=O)CCCCCCCCCCNC(=O)[C@H](CO)n3cc(CCCCCN)nn3)CC2)n1	-5.8	13.7	-4.0	45.7*	4.0	30.7
COc1ccc(-n2cnnc2SCC(=O)Nc2cc(C)on2)cc1	-2.5	10.8	-4.3	-0.1	0.2	.
CCn1nc(NC(C)=O)c2cc3ccc(C)cc3nc21	1.2	7.0	3.9	2.1	-4.0	.
CCCCN1C(=N)N([C@@H](CCC)CN2CCC[C@H]2CN2C(N)=NC[C@@H]2Cc2ccccc2)C[C@H]1Cc1ccccc1	.	9.2	.	45.3*	-2.2	45.2*
COc1ccc(OC)c(NC(=O)c2cc3c(=O)n4ccccc4nc3n2C)c1	2.5	-1.9	6.5	20.6	2.6	.
CN(C)c1ccc(CNc2ccc3c(c2)ncn3C)cc1	0.2	-5.5	2.2	31.9	8.2	.
C[C@@H]1NC(=O)[C@H](CCC(N)=O)NC(=O)c2cc([N+](=O)[O-])cc(I)c2NCCC[C@@H](C(N)=O)NC1=O	-1.2	-25.5	-3.1	15.8	-18.0	.
O=C(C1=C[C@@H](c2ccc(C(F)(F)F)cc2)C[C@@H](OCCCCO)O1)N1CCN(Cc2ccc3c(c2)OCO3)CC1	-3.6	-3.3	3.9	70.2*	-0.8	60.4*
CCC(=O)c1ccc(OCC(=O)Nc2ccc(N3CCOCC3)cc2N2CCOCC2)cc1	4.0	2.4	-2.4	6.0	-0.4	.
COc1cc(NC(=O)c2ccc(COc3ccccc3Br)o2)cc(OC)c1OC	-1.8	-1.8	1.6	44.2*	-8.3	40.5
Cc1nc(N)sc1-c1csc(Nc2cccc(O)c2)n1	-5.2	-29.8	-5.0	8.7	-9.2	.
COc1cccc(C(=O)C2=NN(C(C)=O)CC2c2ccco2)c1 (stereo not given)	1.1	3.8	-3.2	-3.2	9.4	.
N/C(=N\OC(=O)Cc1ccc([N+](=O)[O-])cc1)c1cccc(Br)c1	-3.3	2.4	-2.5	0.1	1.0	.
Cc1c(NC(=O)c2nn3c(C(F)(F)F)cc(-c4ccccc4)nc3c2Br)c(=O)n(-c2ccccc2)n1C	4.2	5.2	6.5	6.3	-8.1	.
CCN(CC)c1ccc(CNc2ccc3c(c2)ncn3C(C)(C)C)cc1	2.0	12.0	0.0	47.6*	-4.9	17.6
O=C(N[C@H]1C/C=C\C[C@@H](CC(=O)N(CCO)Cc2ccccc2)C(=O)N2CCC[C@H]2COC1=O)OCC1c2ccccc2-c2ccccc21	.	5.4	.	11.6	4.5	.
C[C@@H]1NC(=O)[C@H](CCCN=C(N)N)NC(=O)c2cc([N+](=O)[O-])cc(I)c2NCCC[C@@H](C(N)=O)NC1=O	-2.8	-41.4	-0.8	43.4*	-6.4	22.1
CC(C)(C)c1ccc(C(=O)NCC(=O)OCCN2C(=O)c3ccccc3C2=O)cc1	2.7	-0.1	4.5	1.4	2.8	.
CCC(=O)N(Cc1cc(=O)[nH]c2ccccc12)c1ccccc1	-1.0	-1.6	-1.9	-4.3	4.1	.
NCCSc1c(-c2ccc(Cl)cc2)[nH]c2ccccc12	-7.4	-9.4	-0.8	45.6*	-4.4	39.2
CC(=O)c1cccc(NC(=O)c2ccc3c(c2)C(=O)N(Cc2cccnc2)C3=O)c1	1.2	-3.5	14.6	2.6	-10.2	.
Cc1nn(CC(=O)NNC(=O)c2ccc(Br)cc2)c(C)c1[N+](=O)[O-]	0.8	12.0	-0.5	3.3	8.0	.
CCOC(=O)Cn1c2ccccc2c2nc(C)sc21	3.9	2.0	4.3	10.2	7.8	.
COc1cc(/C=C2/C(=O)N(c3ccc(C)c(C)c3)N=C2C)cc([N+](=O)[O-])c1O	3.7	-15.8	10.2	23.2	-11.0	.
CC1=Nc2ccccc2/C1=C\c1sc(Nc2ccc(C)cc2)nc1O	-3.0	-7.1	-2.2	52.0*	10.0	45.7*
CC[n+]1ccc(C)c2cc(P(=O)(c3ccccc3)c3ccccc3)ccc21	-2.8	0.1	-2.6	57.0*	-0.7	41.3

Bioassay records (PubChem BioAssay)
